Consider 3 compounds from ChEMBL document CHEMBL1955718, “Discovery of new orally effective analgesic and anti-inflammatory hybrid furoxanyl N-acylhydrazone derivatives” (Bioorg Med Chem, 2012).

The test system of data set [1] is HT-29. Kind of data set: Inhibition of TNFalpha-induced NF-kappaB activation expressed in human HT-29 cells coexpressing hrGFP at 100 uM after 24 hrs by propidium iodide staining-based flow cytometric analysis relative to control. Type of data set: cell-based. The procedure, abridged: (§1)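 HT-29 cells stably expressing NF-κB-driven hrGFP given compound (DMSO <0.5%) for 2 h at the maximum non-cytotoxic concentration, then TNF-α at 3 ng/mL final for 18–24 h. Cells trypsinised and stained with propidium iodide; 5000 events gated on FSC/SSC. The %GFP-positive among PI-excluding live cells is normalised to TNF-α/DMSO control, ± SD.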
(In general: Flow cytometry measures light scatter and fluorescence of single cells or particles in a stream.)

Data set [2] relates to HT-29. The experiment in a line: Inhibition of NF-kappaB activation expressed in human HT-29 cells assessed as inhibition of TNFalpha-stimulated IL8 release at 400 uM after 24 hrs by flow cytometric analysis relative to Thal. The format is cell-based. Summed up: (§2)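 Reporter HT-29-NF-κB-hrGFP cells pretreated 2 h with compound (DMSO <0.5%) at the highest concentration with 100% survival, then stimulated with TNF-α (3 ng/mL final) for 18–24 h at 37 °C. IL-8 in clarified supernatant measured by flow cytometric bead assay (500 events). Expressed as % of TNF-α/DMSO control ± SD; thalidomide as reference.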

For data set [3], the system named is Mus musculus. Kind of data set: Analgesic activity in albino mouse assessed as inhibition of acetic acid-induced abdominal constriction at 100 umol/kg, po administered 1 hr before acetic acid challenge measured after 30 mins relative to control. The conditions noted are these: Abdomen. The format is functional. The procedure, abridged:
(§3)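 Albino mice of both sexes (18–23 g) were dosed orally as a suspension in 5% arabic gum in saline, with vehicle controls. After 1 h they received 0.6% acetic acid ip (0.1 mL/10 g). Constrictions were counted for 20 min starting 10 min after injection. Data are % inhibition vs vehicle, mean ± SEM, Student t-test.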

Data set [4] deals with Rattus norvegicus. Kind of data set: Antihyperalgesic activity against carrageenan-induced thermal hyperalgesia in Wistar rat assessed as latency of withdrawal response at 100 umol/kg, po administered 1 hr before carrageenan challenge measured after 1 hr by hot plate test. The format is functional. The procedure, abridged: (§4)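 Wistar rats of both sexes (150–200 g) were dosed orally as a suspension in 5% arabic gum in saline, with vehicle controls. After 1 h, 0.1 mL 1% carrageenan (1 mg/paw) or saline was injected subplantar into the hind paws. Left hind paw withdrawal latency was read on a 51 °C hot plate at 0–240 min (cut-off 20 s). Δlatency = time-0 minus later latency; mean ± SEM, n = 8–10; t-test.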
(In general: In hot-plate and tail-flick tests a longer latency is read as antinociception.)

The nature of data set [5]: Inhibition of soybean lipoxygenase using arachidonic acid as substrate. Also on record: species or system Glycine max. The procedure, abridged:
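Soybean 15-lipoxygenase kit assay, arachidonic acid substrate, H2O2 as lipoxygenating agent in 0.1 M Tris-HCl pH 7.4. Single-point screen at 50 µM. IC50 found by varying concentration over 10–100 µM. Quercetin at 4 µM as positive control; duplicate means; Student t-test.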

Data set [6] is described as follows: Induction of NO release in 0.1 M Tris-HCl and 0.1 mM DTPA at pH 7.4 measured for 20 mins in presence of cysteine. The format is physicochemical. Conditions: buffer, pH 7.4, 20 min. Summed up:
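Electrochemical NO detection with an ISO-NOP sensor. Compounds in DMSO added to 0.1 M Tris-HCl, 0.1 mM DTPA at pH 7.4 or 8.3. Cysteine (300 or 100 µM) added and NO recorded for 20 min at 25 or 37 °C; compound:Cys ratio 1:1 at 25 °C, with 3:1 and 37 °C runs also made.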

Data set [7] concerns Salmonella typhimurium. The experiment in a line: Induction of mutagenesis in Salmonella Typhimurium TA98 assessed as number of revertants at 3.1 to 250 ug/plate in presence of mouse liver S9 fraction. Type of data set: toxicity, organism-based. The conditions noted are these: salmonella enterica subsp. enterica serovar typhimurium. The procedure, abridged: (§5)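 S. typhimurium TA98, plate incorporation on minimal glucose (Vogel-Bonner) agar. Compounds were in DMSO, dosed in triplicate with a top non-toxic dose of 250 or 350 µg/plate. Runs were without S9 (positive control 4-nitro-o-phenylenediamine, 20 µg/plate) or with 500 µL Aroclor-induced mouse liver S9 (positive control 2-aminofluorene, 10 µg/plate), plus a DMSO control. Revertants were counted manually; mutagenic means ≥2-fold spontaneous revertants at two consecutive doses.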

The subject of data set [8] is Salmonella typhimurium. The experiment in a line: Induction of mutagenesis in Salmonella Typhimurium TA98 assessed as number of revertants at 3.1 to 250 ug/plate in absence of mouse liver S9 fraction. Type of data set: toxicity, organism-based. The conditions noted are these: salmonella enterica subsp. enterica serovar typhimurium. The procedure, abridged:
as §5

Data set [9] concerns HT-29. Kind of data set: Inhibition of TNF-alpha-induced NFkappaB activation expressed in human HT-29 cells coexpressing hrGFP at 50 uM after 24 hrs by propidium iodide staining-based flow cytometric analysis relative to control. Type of data set: cell-based. The procedure, abridged: as §1
The subject of data set [10] is HT-29. Kind of data set: Inhibition of NF-kappaB activation expressed in human HT-29 cells assessed as inhibition of TNFalpha-stimulated IL8 release at 50 uM after 24 hrs by flow cytometric analysis relative to control. Type of data set: cell-based. The procedure, abridged:
as §2

Data set [11] relates to Rattus norvegicus. Kind of data set: Antihyperalgesic activity against carrageenan-induced thermal hyperalgesia in Wistar rat assessed as latency of withdrawal response at 100 umol/kg, po administered 1 hr before carrageenan challenge measured after 3 hrs by hot plate test. Type of data set: functional. The procedure, abridged: as §4
In data set [12] the test system is Salmonella typhimurium. The experiment in a line: Induction of mutagenesis in Salmonella Typhimurium TA98 assessed as number of revertants at 6 to 500 ug/plate in presence of mouse liver S9 fraction. The format is toxicity, organism-based. Conditions: salmonella enterica subsp. enterica serovar typhimurium.
The subject of data set [13] is Salmonella typhimurium. Kind of data set: Induction of mutagenesis in Salmonella Typhimurium TA98 assessed as number of revertants at 6 to 500 ug/plate in absence of mouse liver S9 fraction. Type of data set: toxicity, organism-based. Conditions: salmonella enterica subsp. enterica serovar typhimurium.
Data set [14] has as its system Mus musculus. Kind of data set: Analgesic activity in albino mouse assessed as inhibition of acetic acid-induced abdominal constriction at 100 umol/kg, po administered 1 hr before acetic acid challenge measured after 60 mins relative to control. Type of data set: functional. Conditions: Abdomen. Summed up:
as §3

Data set [15] concerns Salmonella typhimurium. Kind of data set: Induction of mutagenesis in Salmonella Typhimurium TA98 assessed as number of revertants at 4 to 350 ug/plate in presence of mouse liver S9 fraction. Type of data set: toxicity, organism-based. Conditions: salmonella enterica subsp. enterica serovar typhimurium. Summed up:
as §5

Data set [16] has as its system Salmonella typhimurium. Kind of data set: Induction of mutagenesis in Salmonella Typhimurium TA98 assessed as number of revertants at 4 to 350 ug/plate in absence of mouse liver S9 fraction. The format is toxicity, organism-based. Conditions: salmonella enterica subsp. enterica serovar typhimurium. The procedure, abridged:
as §5

In data set [17] the test system is Rattus norvegicus. The experiment in a line: Antihyperalgesic activity against carrageenan-induced thermal hyperalgesia in Wistar rat assessed as latency of withdrawal response at 100 umol/kg, po administered 1 hr before carrageenan challenge measured after 30 to 240 mins by hot plate test. The format is functional, organism-based. Summed up:
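Wistar rats of both sexes (150–200 g) dosed orally at 100 µmol/kg as suspension in 5% arabic gum in saline, vehicle controls. After 1 h, 1% carrageenan (1 mg/paw) or saline injected subplantar. Left hind paw withdrawal latency on hot plate at 51 ± 0.1 °C read at 0–240 min, 20 s cut-off. Δ latency = time-0 latency minus later latency; mean ± SEM, n = 8–10; Student t-test.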

Structures are written as SMILES. Active and inactive are the calls of the source.

One may read the inhibition in vivo as the relative decrease from the control value, in per cent. For orientation: IC50 means the concentration needed to halve the response being measured. Read a high IC50 as weaker potency in that assay. On to `O=C(N/N=C/c1c(-c2ccccc2)no[n+]1[O-])c1ccc2c(c1)OCO2`, for which the NF-kappaB activity (% of TNF-alpha control) in the data set with HT-29 [1] was determined as 12%. Also, in the data set with HT-29 [2], the fold change (FC) was determined as 16. Also, the inhibition in vivo at 100 µmol/kg in the data set on Mus musculus [3] was 42%; in the data set on Rattus norvegicus [4], 14%. The same compound gave an IC50 in data set [5] above 100 µM. The Activity was 0 nM/min in data set [6], “Non-toxic” in the data set with Salmonella typhimurium [7] and “Non-toxic” with Salmonella typhimurium [8].

For orientation: inhibition means the relative decrease from the control value, in per cent. For the compound `Cc1[nH]cnc1C(=O)N/N=C/c1ccc2no[n+]([O-])c2c1`, in the data set on HT-29 [9], the NF-kappaB activation (% of TNF-alpha control) was found to be 71%. Moreover, the inhibition in the data set with HT-29 [10] came out at 51%. In addition, the inhibition in vivo at 100 µmol/kg was 46% in the data set on Mus musculus [3] and 14% in the data set with Rattus norvegicus [11]. Besides, the Activity in data set [6] is 0 nM/min; in the data set with Salmonella typhimurium [12] it was “Non-toxic”; in the data set on Salmonella typhimurium [13], “Toxic”.

In the case of `Cc1c(C(=O)N/N=C/c2ccc(N(C)C)cc2)no[n+]1[O-]`, the NF-kappaB activity (% of TNF-alpha control) in the data set with HT-29 [1] worked out at 150%. Besides, the inhibition in vivo at 100 µmol/kg with Mus musculus [14] was found to be 22%. Besides, the Activity entry in the data set with Salmonella typhimurium [15] and in the data set on Salmonella typhimurium [16] was “Non-toxic” throughout. Moreover, the result in the data set with Rattus norvegicus [17] was inactive.
